{"source": "ChEMBL document CHEMBL5724801", "about": "“EUbOPEN Chemogenomics Library - Multiplex” (2024)", "key": {"Fibroblast": {"system": "Fibroblast", "experiment": "Multiplex assay against human fibroblast", "type": "toxicity, cell-based", "procedure,_shortened": "(§1)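 Values for tubulin, mitochondrial-mass and membrane-permeability phenotypes are per cents of cells with healthy nuclei. These cells were identified by CellPathfinder machine-learning gating of live cells that had been stained at seeding with Hoechst33342, BioTracker Green Microtubule Cytoskeleton Dye, MitoTracker Red and Annexin V Alexa Fluor 680 and imaged on a CQ1 microscope at 37°C and 5% CO2 after compound addition. The gating first set Hoechst high-intensity objects apart from normal cells, then split normal cells into healthy, pyknosed or fragmented nuclei, and pyknosed cells into mitotic or apoptotic.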"}, "HEK-293T": {"system": "HEK-293T", "experiment": "Multiplex assay against HEK293T", "type": "toxicity, cell-based", "details": "human", "procedure,_shortened": "as §1"}, "[1]": {"details": "12 h, 1 µM, compound concentration 1 uM"}, "[2]": {"details": "12 h, 10 µM, compound concentration 10 uM"}, "[3]": {"details": "24 h, 1 µM, compound concentration 1 uM"}, "[4]": {"details": "24 h, 10 µM, compound concentration 10 uM"}, "[5]": {"details": "48 h, 1 µM, compound concentration 1 uM"}, "[6]": {"details": "48 h, 10 µM, compound concentration 10 uM"}}, "note": "Values joined by “and” are separate entries in the source; they are usually repeats but may differ in a detail not shown here. Equal entries are not always repeated.", "data": [{"smiles": "O=C1COc2nccc(-c3ccccc3F)c2CN1Cc1cc(C(F)(F)F)cc(C(F)(F)F)c1", "values": [{"measurement": "Population Apoptotic (%)", "setting": "Fibroblast; [1]", "value": "38% and 29%"}, {"measurement": "Population Fragmented Nuclei (%)", "setting": "Fibroblast; [1]", "value": "12% and 17%"}, {"measurement": "Population Healthy Nuclei (%)", "setting": "Fibroblast; [1]", "value": "74% and 62%"}, {"measurement": "Population Hoechst High Intensity Objects (%)", "setting": "Fibroblast; [1]", "value": "2% and 0%"}, {"measurement": "Population Membrane Permeable-Phenotype (%)", "setting": "Fibroblast; [1]", "value": 1, "unit": "%"}, {"measurement": "Population Mitochondria Different-Phenotype (%)", "setting": "Fibroblast; [1]", "value": "7% and 5%"}, {"measurement": "Population Mitotic Cells (%)", "setting": "Fibroblast; [1]", "value": "61% and 70%"}, {"measurement": "Population Normal (%)", "setting": "Fibroblast; [1]", "value": "97% and 99%"}, {"measurement": "Population Pyknosed Nuclei (%)", "setting": "Fibroblast; [1]", "value": "13% and 20%"}, {"measurement": "Population Tubulin-Different-Phenotype (%)", "setting": "Fibroblast; [1]", "value": "27% and 32%"}, {"measurement": "Total Cell Count", "setting": "Fibroblast; [1]", "value": "195 and 135"}, {"measurement": "Population Apoptotic (%)", "setting": "Fibroblast; [2]", "value": "54% and 37%"}, {"measurement": "Population Fragmented Nuclei (%)", "setting": "Fibroblast; [2]", "value": "15% and 24%"}, {"measurement": "Population Healthy Nuclei (%)", "setting": "Fibroblast; [2]", "value": "69% and 51%"}, {"measurement": "Population Hoechst High Intensity Objects (%)", "setting": "Fibroblast; [2]", "value": "5% and 8%"}, {"measurement": "Population Membrane Permeable-Phenotype (%)", "setting": "Fibroblast; [2]", "value": "0% and 4%"}, {"measurement": "Population Mitochondria Different-Phenotype (%)", "setting": "Fibroblast; [2]", "value": "10% and 12%"}, {"measurement": "Population Mitotic Cells (%)", "setting": "Fibroblast; [2]", "value": "45% and 62%"}, {"measurement": "Population Normal (%)", "setting": "Fibroblast; [2]", "value": "94% and 91%"}, {"measurement": "Population Pyknosed Nuclei (%)", "setting": "Fibroblast; [2]", "value": "14% and 23%"}, {"measurement": "Population Tubulin-Different-Phenotype (%)", "setting": "Fibroblast; [2]", "value": "66% and 50%"}, {"measurement": "Total Cell Count", "setting": "Fibroblast; [2]", "value": "161 and 132"}, {"measurement": "Population Apoptotic (%)", "setting": "Fibroblast; [3]", "value": "53% and 34%"}, {"measurement": "Population Fragmented Nuclei (%)", "setting": "Fibroblast; [3]", "value": "11% and 20%"}, {"measurement": "Population Healthy Nuclei (%)", "setting": "Fibroblast; [3]", "value": "74% and 58%"}, {"measurement": "Population Hoechst High Intensity Objects (%)", "setting": "Fibroblast; [3]", "value": "3% and 2%"}, {"measurement": "Population Membrane Permeable-Phenotype (%)", "setting": "Fibroblast; [3]", "value": "0% and 2%"}, {"measurement": "Population Mitochondria Different-Phenotype (%)", "setting": "Fibroblast; [3]", "value": "6% and 3%"}, {"measurement": "Population Mitotic Cells (%)", "setting": "Fibroblast; [3]", "value": "46% and 65%"}, {"measurement": "Population Normal (%)", "setting": "Fibroblast; [3]", "value": "96% and 97%"}, {"measurement": "Population Pyknosed Nuclei (%)", "setting": "Fibroblast; [3]", "value": "14% and 20%"}, {"measurement": "Population Tubulin-Different-Phenotype (%)", "setting": "Fibroblast; [3]", "value": "23% and 39%"}, {"measurement": "Total Cell Count", "setting": "Fibroblast; [3]", "value": "203 and 142"}, {"measurement": "Population Apoptotic (%)", "setting": "Fibroblast; [4]", "value": "66% and 55%"}, {"measurement": "Population Fragmented Nuclei (%)", "setting": "Fibroblast; [4]", "value": "18% and 26%"}, {"measurement": "Population Healthy Nuclei (%)", "setting": "Fibroblast; [4]", "value": "71% and 56%"}, {"measurement": "Population Hoechst High Intensity Objects (%)", "setting": "Fibroblast; [4]", "value": "3% and 6%"}, {"measurement": "Population Membrane Permeable-Phenotype (%)", "setting": "Fibroblast; [4]", "value": "0% and 7%"}, {"measurement": "Population Mitochondria Different-Phenotype (%)", "setting": "Fibroblast; [4]", "value": "11% and 5%"}, {"measurement": "Population Mitotic Cells (%)", "setting": "Fibroblast; [4]", "value": "33% and 45%"}, {"measurement": "Population Normal (%)", "setting": "Fibroblast; [4]", "value": "96% and 93%"}, {"measurement": "Population Pyknosed Nuclei (%)", "setting": "Fibroblast; [4]", "value": "9% and 16%"}, {"measurement": "Population Tubulin-Different-Phenotype (%)", "setting": "Fibroblast; [4]", "value": "57% and 61%"}, {"measurement": "Total Cell Count", "setting": "Fibroblast; [4]", "value": "162 and 129"}, {"measurement": "Population Apoptotic (%)", "setting": "Fibroblast; [5]", "value": "75% and 31%"}, {"measurement": "Population Fragmented Nuclei (%)", "setting": "Fibroblast; [5]", "value": "16% and 29%"}, {"measurement": "Population Healthy Nuclei (%)", "setting": "Fibroblast; [5]", "value": "75% and 55%"}, {"measurement": "Population Hoechst High Intensity Objects (%)", "setting": "Fibroblast; [5]", "value": "5% and 6%"}, {"measurement": "Population Membrane Permeable-Phenotype (%)", "setting": "Fibroblast; [5]", "value": "0% and 1%"}, {"measurement": "Population Mitochondria Different-Phenotype (%)", "setting": "Fibroblast; [5]", "value": "4% and 1%"}, {"measurement": "Population Mitotic Cells (%)", "setting": "Fibroblast; [5]", "value": "25% and 68%"}, {"measurement": "Population Normal (%)", "setting": "Fibroblast; [5]", "value": "94% and 93%"}, {"measurement": "Population Pyknosed Nuclei (%)", "setting": "Fibroblast; [5]", "value": "8% and 14%"}, {"measurement": "Population Tubulin-Different-Phenotype (%)", "setting": "Fibroblast; [5]", "value": "28% and 25%"}, {"measurement": "Total Cell Count", "setting": "Fibroblast; [5]", "value": "210 and 143"}, {"measurement": "Population Apoptotic (%)", "setting": "Fibroblast; [6]", "value": "72% and 60%"}, {"measurement": "Population Fragmented Nuclei (%)", "setting": "Fibroblast; [6]", "value": "20% and 39%"}, {"measurement": "Population Healthy Nuclei (%)", "setting": "Fibroblast; [6]", "value": "72% and 49%"}, {"measurement": "Population Hoechst High Intensity Objects (%)", "setting": "Fibroblast; [6]", "value": "2% and 5%"}, {"measurement": "Population Membrane Permeable-Phenotype (%)", "setting": "Fibroblast; [6]", "value": "0% and 1%"}, {"measurement": "Population Mitochondria Different-Phenotype (%)", "setting": "Fibroblast; [6]", "value": "14% and 8%"}, {"measurement": "Population Mitotic Cells (%)", "setting": "Fibroblast; [6]", "value": "27% and 40%"}, {"measurement": "Population Normal (%)", "setting": "Fibroblast; [6]", "value": "97% and 94%"}, {"measurement": "Population Pyknosed Nuclei (%)", "setting": "Fibroblast; [6]", "value": "6% and 11%"}, {"measurement": "Population Tubulin-Different-Phenotype (%)", "setting": "Fibroblast; [6]", "value": "62% and 47%"}, {"measurement": "Total Cell Count", "setting": "Fibroblast; [6]", "value": "172 and 144"}, {"measurement": "Population Apoptotic (%)", "setting": "HEK-293T; [1]", "value": "31% and 51%"}, {"measurement": "Population Fragmented Nuclei (%)", "setting": "HEK-293T; [1]", "value": "8% and 4%"}, {"measurement": "Population Healthy Nuclei (%)", "setting": "HEK-293T; [1]", "value": "80% and 83%"}, {"measurement": "Population Hoechst High Intensity Objects (%)", "setting": "HEK-293T; [1]", "value": "5% and 10%"}, {"measurement": "Population Membrane Permeable-Phenotype (%)", "setting": "HEK-293T; [1]", "value": 0, "unit": "%"}, {"measurement": "Population Mitochondria Different-Phenotype (%)", "setting": "HEK-293T; [1]", "value": "41% and 67%"}, {"measurement": "Population Mitotic Cells (%)", "setting": "HEK-293T; [1]", "value": "68% and 48%"}, {"measurement": "Population Normal (%)", "setting": "HEK-293T; [1]", "value": "94% and 89%"}, {"measurement": "Population Pyknosed Nuclei (%)", "setting": "HEK-293T; [1]", "value": "10% and 11%"}, {"measurement": "Population Tubulin-Different-Phenotype (%)", "setting": "HEK-293T; [1]", "value": "27% and 20%"}, {"measurement": "Total Cell Count", "setting": "HEK-293T; [1]", "value": "397 and 333"}, {"measurement": "Population Apoptotic (%)", "setting": "HEK-293T; [2]", "value": "38% and 57%"}, {"measurement": "Population Fragmented Nuclei (%)", "setting": "HEK-293T; [2]", "value": "10% and 8%"}, {"measurement": "Population Healthy Nuclei (%)", "setting": "HEK-293T; [2]", "value": "76% and 79%"}, {"measurement": "Population Hoechst High Intensity Objects (%)", "setting": "HEK-293T; [2]", "value": "9% and 5%"}, {"measurement": "Population Membrane Permeable-Phenotype (%)", "setting": "HEK-293T; [2]", "value": 0, "unit": "%"}, {"measurement": "Population Mitochondria Different-Phenotype (%)", "setting": "HEK-293T; [2]", "value": "67% and 76%"}, {"measurement": "Population Mitotic Cells (%)", "setting": "HEK-293T; [2]", "value": "61% and 42%"}, {"measurement": "Population Normal (%)", "setting": "HEK-293T; [2]", "value": "90% and 94%"}, {"measurement": "Population Pyknosed Nuclei (%)", "setting": "HEK-293T; [2]", "value": "13% and 12%"}, {"measurement": "Population Tubulin-Different-Phenotype (%)", "setting": "HEK-293T; [2]", "value": "68% and 39%"}, {"measurement": "Total Cell Count", "setting": "HEK-293T; [2]", "value": "475 and 382"}, {"measurement": "Population Apoptotic (%)", "setting": "HEK-293T; [3]", "value": "21% and 59%"}, {"measurement": "Population Fragmented Nuclei (%)", "setting": "HEK-293T; [3]", "value": "8% and 5%"}, {"measurement": "Population Healthy Nuclei (%)", "setting": "HEK-293T; [3]", "value": "84% and 87%"}, {"measurement": "Population Hoechst High Intensity Objects (%)", "setting": "HEK-293T; [3]", "value": "3% and 8%"}, {"measurement": "Population Membrane Permeable-Phenotype (%)", "setting": "HEK-293T; [3]", "value": 0, "unit": "%"}, {"measurement": "Population Mitochondria Different-Phenotype (%)", "setting": "HEK-293T; [3]", "value": "32% and 39%"}, {"measurement": "Population Mitotic Cells (%)", "setting": "HEK-293T; [3]", "value": "78% and 40%"}, {"measurement": "Population Normal (%)", "setting": "HEK-293T; [3]", "value": "96% and 91%"}, {"measurement": "Population Pyknosed Nuclei (%)", "setting": "HEK-293T; [3]", "value": "7% and 6%"}, {"measurement": "Population Tubulin-Different-Phenotype (%)", "setting": "HEK-293T; [3]", "value": "23% and 12%"}]}]}
